pIC50: −log10 of the molar value. ≈ marks a conversion by molar mass, not a printed value.
Experiments:
[1] = Antioxidant activity assessed as superoxide radical scavenging activity after 20 mins by NBT reduction assay; format: functional
In short: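 Superoxide made by xanthine/xanthine oxidase and detected by NBT reduction. Xanthine oxidase (0.8 U/ml stock) added, then 37 °C for 20 min. Stopped with 1 M HCl and read at 560 nm. Blank lacks enzyme. IC50 from a calibration curve. Triplicate experiments, mean.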

[2] = target: T1, Prostaglandin G/H synthase 1 (Ovis aries, UniProt P05979); experiment: Inhibition of ovine COX1 by colorimetric assay
T1 sequence (P05979 whole entry): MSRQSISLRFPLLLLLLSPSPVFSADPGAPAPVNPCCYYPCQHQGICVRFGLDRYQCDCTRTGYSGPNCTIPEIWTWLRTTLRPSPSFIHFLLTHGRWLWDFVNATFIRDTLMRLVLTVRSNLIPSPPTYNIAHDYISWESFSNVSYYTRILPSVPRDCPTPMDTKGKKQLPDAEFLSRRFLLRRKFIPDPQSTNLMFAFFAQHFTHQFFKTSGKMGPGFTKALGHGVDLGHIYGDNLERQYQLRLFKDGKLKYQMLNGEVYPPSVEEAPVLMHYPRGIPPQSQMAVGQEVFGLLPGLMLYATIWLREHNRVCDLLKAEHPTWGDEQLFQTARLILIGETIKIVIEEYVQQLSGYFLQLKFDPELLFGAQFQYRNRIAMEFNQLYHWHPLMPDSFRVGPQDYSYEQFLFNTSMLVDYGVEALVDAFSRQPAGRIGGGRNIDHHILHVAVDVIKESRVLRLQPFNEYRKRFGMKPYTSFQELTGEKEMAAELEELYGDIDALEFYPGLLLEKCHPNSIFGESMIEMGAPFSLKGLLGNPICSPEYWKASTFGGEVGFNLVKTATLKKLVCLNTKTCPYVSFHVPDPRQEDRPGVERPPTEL
In short: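 Ovine COX-1, colorimetric inhibitor screening kit. Enzyme preincubated 5 min at 25 °C with compound. Arachidonic acid (final 1.1 mM) and TMPD then added, 5 min at 25 °C. Inhibition % = [1−(A1−A2)/A0]×100, blank without TMPD. IC50 from calibration curve over several concentrations. Triplicate experiments, mean reported.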

[3] = tested on: Radical scavenging activity; experiment: Antioxidant activity assessed as DPPH radical scavenging activity after 30 mins by microplate reader assay; format: functional
In short: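 Mixed 1 min, then kept at room temperature ([…]) for 30 min. Absorbance read at 515 nm. Scavenging % corrected for a no-DPPH blank. IC50 taken from a calibration curve. Triplicate experiments, mean reported.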

Work on COc1cc(O)cc(CCc2cccc(O)c2)c1 [BATATASIN III] yielded an IC50 [1] of over 100 µg/mL, a pIC50 [2] of under 3.39 and an IC50 [3] of over 100 µg/mL.
COc1cc(O)cc2c1-c1c(O)cccc1CC2 [HIRCINOL] showed an IC50 [1] of 62.4 µg/mL (≈ 258 µM), a pIC50 [2] of under 3.38 and an IC50 [3] of 63.8 µg/mL (≈ 263 µM).
Compound COc1c(O)cc(CCc2ccccc2)cc1O has an IC50 [1] of over 100 µg/mL, a pIC50 [2] of under 3.39 and an IC50 [3] of 37.5 µg/mL (≈ 154 µM).
COc1cc(O)c2c(c1)CCc1cc(O)ccc1-2 [LUSIANTHRIDIN] gave an IC50 [1] of 51.5 µg/mL (≈ 213 µM), a pIC50 [2] of under 3.38 and an IC50 [3] of 43 µg/mL (≈ 177 µM).
Oc1ccc(CC[C@@H](O)C[C@H](O)CCc2ccc(O)cc2)cc1 [(+)-HANNOKINOL] showed an IC50 [1] of over 100 µg/mL, a pIC50 [2] of under 3.50 and an IC50 [3] of over 100 µg/mL.
COc1cc(CCc2cc(O)cc(O)c2)ccc1O [TRISTIN] showed an IC50 [1] of 51.6 µg/mL (≈ 198 µM) and an IC50 [3] of 35.2 µg/mL (≈ 135 µM).
O=C1O[C@H]([C@@H](O)CO)C(O)=C1O [ASCORBIC ACID] gave an IC50 [1] of 16.7 µg/mL (≈ 94.8 µM) and an IC50 [3] of 19.2 µg/mL (≈ 109 µM).
With Oc1cc(O)c2c(c1)OC(c1ccc(O)c(O)c1)C(O)C2 (stereo not given) [CATECHIN] the IC50 [1] was 13.7 µg/mL (≈ 47.2 µM) and the IC50 [3] was 13.5 µg/mL (≈ 46.5 µM).
With COc1cc(CCc2ccccc2O)cc(OC)c1O the IC50 [1] was 56.3 µg/mL (≈ 205 µM), the pIC50 [2] was under 3.44 and the IC50 [3] was 28.8 µg/mL (≈ 105 µM).
In the case of COc1cc(/C=C/C=C/C(=O)CCc2ccc(O)cc2)ccc1O, the IC50 [1] was 38.8 µg/mL (≈ 120 µM), the pIC50 [2] was under 3.51 and the IC50 [3] was 40 µg/mL (≈ 123 µM).
In the case of O=C(/C=C/C=C/c1ccc(O)cc1)CCc1ccc(O)cc1, the IC50 [1] was 44.1 µg/mL (≈ 150 µM), the pIC50 [2] was under 3.47 and the IC50 [3] was over 100 µg/mL.
In the case of O=C(/C=C/C=C/c1ccc(O)cc1)/C=C/c1ccc(O)cc1, the IC50 [1] was over 100 µg/mL, the pIC50 [2] was 4.70 and the IC50 [3] was over 100 µg/mL.
Work on Oc1cc(O)c2c(c1)CCc1ccccc1O2 yielded an IC50 [1] of over 100 µg/mL, a pIC50 [2] of under 3.36 and an IC50 [3] of over 100 µg/mL.
In the case of COc1ccc(CCc2ccccc2O)cc1OC, the IC50 [1] was over 100 µg/mL, the pIC50 [2] was under 3.41 and the IC50 [3] was over 100 µg/mL.
In the case of COc1cc2c(ccc3cc(O)cc(OC)c32)cc1O, the IC50 [1] was 39.6 µg/mL (≈ 147 µM), the pIC50 [2] was 4.95 and the IC50 [3] was 31.4 µg/mL (≈ 116 µM).
Compound Oc1cc(O)cc(CCc2ccccc2O)c1 has an IC50 [1] of over 100 µg/mL, a pIC50 [2] of under 3.36 and an IC50 [3] of over 100 µg/mL.
O=c1cc(-c2ccc(O)cc2)oc2cc(O)cc(O)c12 [APIGENIN] showed an IC50 [1] of over 100 µg/mL, a pIC50 [2] of under 3.43 and an IC50 [3] of over 100 µg/mL.
Work on COc1cc(CC[C@@H](O)C[C@H](O)CCc2ccc(O)c(OC)c2)ccc1O yielded an IC50 [1] of 48.7 µg/mL (≈ 129 µM), a pIC50 [2] of under 3.58 and an IC50 [3] of 12.3 µg/mL (≈ 32.7 µM).
With COc1cc(O)cc(CCc2ccccc2O)c1 [BATATASIN IV] the IC50 [1] was over 100 µg/mL, the pIC50 [2] was under 3.39 and the IC50 [3] was over 100 µg/mL.
COc1c(O)cccc1CCc1cc(O)cc(O)c1 showed an IC50 [1] of over 100 µg/mL, a pIC50 [2] of under 3.42 and an IC50 [3] of 46.7 µg/mL (≈ 179 µM).
With COc1cc(O)cc2c1Oc1ccccc1CC2 the IC50 [1] was over 100 µg/mL, the pIC50 [2] was under 3.38 and the IC50 [3] was 40.6 µg/mL (≈ 168 µM).

— ChEMBL document CHEMBL1153410, “Phenolic compounds with radical scavenging and cyclooxygenase-2 (COX-2) inhibitory activities from Dioscorea opposita” (Bioorg Med Chem, 2009)
